Assay outcomes (PubChem)
DNMT1 block = human DNMT1 methyltransferase inhibitors, primary screen, biochemical, molecular beacon, fluorescence, HinP1I cleavage, uHTS | DNA (cytosine-5)-methyltransferase 1 (Homo sapiens), P26358 | inhibition (reported as % activation of signal), % at 10 µM | hit rate 0.83% among 360,000; in the data active = inhibition above about 50%
STEP inh = STEP phosphatase inhibitors, primary screen, biochemical, fluorescence intensity, uHTS; hit rate 0.25% among 360,000; recombinant STEP, OMFP fluorogenic substrate; AID 588621, 2011; inhibition, % at 20 µM;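 active = inhibition at 20 µM, scaled per plate between control wells, above about 37%, limit read from the data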
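Also added – OMFP at 25 µM · Test system – STEP tyrosine phosphatase · Technique – FITC-channel fluorescence of OMFP product · Schedule – 20 min at room temperature, dark · Evaluation – control-normalized % inhibition with plate pattern correction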
LMPTP block = LMPTP phosphatase inhibitors, primary screen, biochemical, fluorescence intensity, uHTS | recombinant LMPTP-A, OMFP fluorogenic substrate | Low molecular weight phosphotyrosine protein phosphatase (Homo sapiens), P24666 | hit rate 0.22% among 360,000 | AID 651560, 2012 | inhibition, % at 20 µM;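 active = compounds that cut the enzyme signal by at least half of the control window in the single-dose screen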
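Test system: LMPTP-A, protein tyrosine phosphatase of low molecular weight; Input: 0.625 nM enzyme; Incubation: 50 min dark incubation at room temperature; Signal: endpoint fluorescence intensity from OMFP dephosphorylation; Read-out basis: % inhibition versus control wells.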
Scp-1 inhibitor = Scp-1 phosphatase inhibitors, primary screen, biochemical, colorimetric, uHTS. AID 493091, 2011. hit rate 0.88% among 340,000. inhibition, % at 20 µM. Carboxy-terminal domain RNA polymerase II polypeptide A small phosphatase 1 (Homo …. Recombinant Scp1, phosphopeptide, malachite green phosphate absorbance;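 active = inhibition above about 50% at 20 µM, limit read from the data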
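Test system – truncated SCP-1 phosphatase (76-261aa) · Reagent – Phosphorylated 17-residue peptide substrate · Incubation – 45 min room-temperature reaction, 5 min colour, 30 min stabiliser · Detection – colorimetric phosphate reagent with accelerator and stabiliser, absorbance at 630 nm · Measure – % inhibition at 20 µM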
SUMO1-SIM PPI = modulators of SUMO1 protein-protein interactions, primary screen, biochemical, uHTS; Small ubiquitin-related modifier 1 (Homo sapiens), P63165; SUMO1 binding to a labelled peptide, TR-FRET, 1 h; inhibition, % at 20 µM; hit rate 0.33% among 360,000; AID 602429, 2012; in the data active = inhibition above about 37%
HKDC1 inhibitor = HKDC1 hexokinase inhibitors, primary screen, biochemical, fluorescence, uHTS; hit rate 0.16% among 340,000; recombinant HKDC1, G6PDH/diaphorase resazurin coupled fluorescence; inhibition, % at 20 µM; Q2TB90;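 active = inhibition above about 35% when tested at 20 µM, limit read from the data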
Target sequence (Q2TB90 whole entry, looked up): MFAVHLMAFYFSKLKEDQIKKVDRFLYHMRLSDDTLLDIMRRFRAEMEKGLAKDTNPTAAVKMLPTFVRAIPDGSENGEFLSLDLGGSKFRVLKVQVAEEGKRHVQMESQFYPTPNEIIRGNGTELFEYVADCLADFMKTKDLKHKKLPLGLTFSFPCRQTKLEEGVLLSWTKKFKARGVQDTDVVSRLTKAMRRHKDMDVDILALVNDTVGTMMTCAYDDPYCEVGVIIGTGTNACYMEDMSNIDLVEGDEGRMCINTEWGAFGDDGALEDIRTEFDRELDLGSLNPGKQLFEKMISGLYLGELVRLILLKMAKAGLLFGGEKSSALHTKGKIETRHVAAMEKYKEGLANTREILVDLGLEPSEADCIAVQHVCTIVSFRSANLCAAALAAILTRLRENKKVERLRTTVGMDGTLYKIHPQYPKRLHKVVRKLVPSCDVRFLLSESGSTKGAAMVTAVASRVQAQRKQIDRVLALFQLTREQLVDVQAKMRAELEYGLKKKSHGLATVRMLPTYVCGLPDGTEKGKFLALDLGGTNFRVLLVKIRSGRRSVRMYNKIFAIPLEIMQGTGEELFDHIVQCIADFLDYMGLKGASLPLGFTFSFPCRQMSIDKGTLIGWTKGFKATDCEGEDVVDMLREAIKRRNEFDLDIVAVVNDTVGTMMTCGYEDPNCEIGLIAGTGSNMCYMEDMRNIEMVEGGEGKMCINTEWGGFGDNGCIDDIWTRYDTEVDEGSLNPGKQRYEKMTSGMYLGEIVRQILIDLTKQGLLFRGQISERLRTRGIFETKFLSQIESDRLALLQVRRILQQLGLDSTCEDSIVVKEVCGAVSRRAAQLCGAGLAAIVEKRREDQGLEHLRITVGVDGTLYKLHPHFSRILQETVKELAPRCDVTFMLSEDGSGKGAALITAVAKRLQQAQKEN
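Assay system – recombinant HKDC1 (HK5) hexokinase enzyme, produced in-house · Input – HKDC1 at 5 µg/mL · Reagent – glucose plus 1 mM ATP as hexokinase substrates · Timing – 90 min reaction incubation at room temperature, dark · Measured by – G6PDH/diaphorase-coupled fluorescence, 1 mM NADP, 100 µM resazurin, 525/613 nm · Benchmarks – DMSO-enzyme wells negative, buffer-substituted wells positive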
Scp1 confirm = Scp-1 phosphatase inhibitors, retest, confirmation, biochemical, colorimetric, single concentration; shares compounds with Scp-1 inhibitor; recombinant SCP-1 catalytic domain, phosphate release, malachite green absorbance; hit rate 61% among 2,500; inhibition, % at 20 µM
MG interference = colorimetric readout interference by compounds, confirmation, artefact control for Scp-1 inhibitor project, biochemical, single concentration; shares compounds with Scp-1 inhibitor; Colorimetric interference counterscreen, malachite green absorbance 630 nm; apparent inhibition (interference), % at 20 µM; 2,500 tested, under 10 active; AID 540313, 2011;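 note: compounds added after enzyme reaction finished so only phosphate colour detection is probed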
Scp-1 Tm shift = Scp-1 binding by thermal shift, confirmation, orthogonal assay for Scp-1 inhibitor project, biophysical, differential scanning fluorimetry. shares compounds with Scp-1 inhibitor. Recombinant SCP1, Sypro Orange thermal shift Tm. thermal shift relative to vanadate control, % at 40 µM. hit rate 25% among 1,500. AID 540329, 2011;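 active = substances whose mean melting-temperature shift, as a percentage of the reference inhibitor's shift, reaches about 5.3%, limit read from the data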
DNMT1 inh conf = DNMT1 methyltransferase inhibitor retest, confirmation, biochemical, molecular beacon, fluorescence, single concentration | DNMT1 molecular beacon HinP1I cleavage | AID 602385, 2012 | inhibition, % at 10 µM | hit rate 8% among 2,300 | shares compounds with DNMT1 block;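 active = average inhibition of at least 30% in the single-concentration confirmation test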
DNMT1 interf = beacon fluorescence artifact counter-screen | shares compounds with DNMT1 block | DNMT1 molecular beacon spectral interference counterscreen, fluorescence 485/520 | activation (fluorescence interference), % at 10 µM | hit rate 1% among 2,300 | AID 602387;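 active = activation of at least 30% at 10 µM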;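 note: DNMT1 catalytic domain with a HinP1I cleavage step and a FAM/dabcyl DNA beacon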
STEP conf = STEP phosphatase inhibitor hit confirmation, biochemical, fluorescence intensity, single concentration; inhibition, % at 20 µM; recombinant STEP, OMFP fluorogenic substrate; hit rate 32% among 520; shares compounds with STEP inh; call rule not given here
Each line names hits and unclear results; the compound was inactive in the other large screens (follow-up assays come after a bar, where shown). The list is not random: actives were taken first. Their share in the collection is about 1.8%.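 Rule for the calls, unless noted: active = inhibition of at least 30% at 20 µM; inactive = the rest.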

COC(=O)COc1ccc2oc(=O)cc(-c3cc4cccc(OC)c4o3)c2c1	STEP inh 75, LMPTP block 61, Scp-1 inhibitor 75, SUMO1-SIM PPI 40 | Scp1 confirm 56 | MG interference inactive | Scp-1 Tm shift inactive | STEP conf inactive
CC1(C(=O)NS(=O)(=O)c2ccc(Br)cc2)CCN1C(=O)Cc1cccs1 (centres undefined)	none (no result: Scp-1 inhibitor, HKDC1 inhibitor)
COc1ccc2cc3c(N)nn(C(=O)c4cccc([N+](=O)[O-])c4)c3nc2c1	DNMT1 block 77, STEP inh 98, LMPTP block 66, Scp-1 inhibitor 98, SUMO1-SIM PPI 53 | Scp1 confirm 79 | MG interference inactive | Scp-1 Tm shift inactive | DNMT1 inh conf inactive | DNMT1 interf inactive | STEP conf inactive
O=C(N/N=C/c1cccc([N+](=O)[O-])c1)c1cc2c(ccc3ccccc32)o1	STEP inh 99, LMPTP block 64, Scp-1 inhibitor 99 | Scp1 confirm 68 | MG interference inactive | Scp-1 Tm shift inactive | STEP conf inactive
O=C(O)CC/C(=N\Nc1ccc(S(=O)(=O)N2CCCC2)cc1[N+](=O)[O-])c1cccs1	STEP inh 97, Scp-1 inhibitor 63 | Scp1 confirm 57 | MG interference inactive | Scp-1 Tm shift 16 | STEP conf 83
NC(=O)C1CCN(C2=C(NS(=O)(=O)c3ccccc3)C(=O)c3ccccc3C2=O)CC1	none
COc1cccc2cc(C(=O)Nc3cccc(C)n3)c(=O)oc12	DNMT1 block 74, STEP inh 56, Scp-1 inhibitor 102 | Scp1 confirm 60 | MG interference inactive | Scp-1 Tm shift inactive | DNMT1 inh conf inactive | DNMT1 interf inactive | STEP conf inactive
O=C(O)c1ccc(/C=N/NC(=O)c2cc3c(ccc4ccccc43)o2)cc1	STEP inh 98, LMPTP block 67, Scp-1 inhibitor 79 | Scp1 confirm 71 | MG interference inactive | Scp-1 Tm shift inactive | STEP conf inactive
N#Cc1c(/N=C/c2ccc(-c3ccc(C(=O)O)c(Cl)c3)o2)sc2c1CCCC2	none
CCOc1ccc(C(=O)N/N=C/c2cc([N+](=O)[O-])cs2)cc1	STEP inh 91, LMPTP block 71, Scp-1 inhibitor 107 | Scp1 confirm 82 | MG interference inactive | Scp-1 Tm shift inactive | DNMT1 inh conf inactive | DNMT1 interf inactive | STEP conf inactive
CN(C)c1cc(-c2ccc(Cl)c(Cl)c2)oc(=O)c1Cl	DNMT1 block 62, STEP inh 96, LMPTP block 60, Scp-1 inhibitor 107 | Scp1 confirm 81 | MG interference inactive | Scp-1 Tm shift inactive | DNMT1 inh conf inactive | DNMT1 interf inactive | STEP conf inactive
COc1ccc(CNC(=O)Cn2ccc(NC(=O)OCc3ccccc3)nc2=O)cc1	none
COC(=O)C1=C(C)N(Cc2ccccc2)C(=NCCc2cccnc2)N[C@H]1c1ccccc1	none
O=C(Nc1cccc(-c2nc3ncccc3o2)c1)c1sc2cc(Cl)ccc2c1Cl	STEP inh 90, LMPTP block 51, Scp-1 inhibitor 95 | Scp1 confirm 57 | MG interference inactive | Scp-1 Tm shift inactive | STEP conf inactive
COC(=O)c1ccc(CNC(=O)Cn2cnc3c(OCc4ccccc4)ncnc32)cc1	none
COc1ccc(-c2cc(C(=O)Nc3cccnc3Cl)no2)cc1OC	none
Cc1c(C(=O)NC2CCCC2)oc2ccccc12	none
Cc1csc2nc(NC(=O)c3ccccc3)sc(=O)c12	STEP inh 79, LMPTP block 57, Scp-1 inhibitor 87 | Scp1 confirm 70 | MG interference inactive | Scp-1 Tm shift inactive | STEP conf inactive
CC(C)C(=O)N[C@H]1CCC2C3CC=C4C[C@@H](O)CC[C@]4(C)C3CC[C@@]21C (some centres undefined)	none
COc1ccc(S(=O)(=O)Nc2ccc(Cc3ccncc3)cc2)cc1C	none
O=C(COc1ccc(/C=N/NC(=O)c2ccc(O)cc2)cc1)Nc1cccc([N+](=O)[O-])c1	STEP inh 74, LMPTP block 59, Scp-1 inhibitor 96 | Scp1 confirm 61 | MG interference inactive | Scp-1 Tm shift 13 | STEP conf 94
CCOc1cc(/C=N/N=C2/NC(=O)C(CC(=O)O)S2)ccc1OCc1ccc(Cl)cc1Cl (centres undefined)	STEP inh 64, LMPTP block 84, Scp-1 inhibitor 75 | Scp1 confirm 65 | MG interference inactive | Scp-1 Tm shift inactive | STEP conf 13
CCN(CC)C(=O)CC(c1cc(OC)c(OC)c(OC)c1)c1c(OC)cc(OC)c2ccc(=O)oc12 (centres undefined)	none
CC1=C(C(=O)OC(C)C)C(c2ccc(Cl)cc2)n2c(s/c(=C\c3ccc(OCC(=O)O)cc3)c2=O)=N1 (centres undefined)	DNMT1 block 86, Scp-1 inhibitor 56, SUMO1-SIM PPI 97 | Scp1 confirm 49 | MG interference inactive | Scp-1 Tm shift inactive | STEP conf 52
